Assay results from PubChem BioAssay.
Records with an inconclusive call do not appear.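 Rule for the calls, unless noted: active = cell viability at or below a set limit in both duplicate runs, the limit being the all-compound median minus 4 SD (cut at about 23% in these data, passing the limit was not always enough); inconclusive = no clear call, values can overlap the other calls; inactive = the rest.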

Assays:
[1] = OD615 S. cerevisiae growth inhibition, permissive medium, pilot counter-assay, permissive growth control for S. cerevisiae lifespan shortening project (AID 705;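 active = growth inhibition above 25% in both replicates, a cutoff set 3 SD above the mean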); details: OD615, 24 h, at 10 µM, hits give high values
How it was run: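 System: Engineered DeaD yeast | Buffer or medium: SC raffinose/galactose permissive medium | Doses: 10 µM single dose, 0.25% DMSO | Times: 24 h exposure, 30 °C | Measured by: OD615 turbidity read | Read-out: Yeast growth inhibition indicated by reduced 24 h OD615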

[2] = Restrictive medium S. cerevisiae growth inhibition, OD615, pilot screen of yeast lifespan reduction project, restrictive growth control (AID 706;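 active = growth inhibition above a set limit, 3 SD over mean compound inhibition, in both replicates, cut at about 43% in these data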;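 note: modified DeaD lifespan yeast strain shifted to restrictive glucose medium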); details: OD615, 48 h, at 10 µM, hits give high values
How it was run: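 Assay system: engineered S. cerevisiae DeaD strain; Buffer or medium: CSMM-D glucose medium; Dosing: 10 µM compound, 0.25% DMSO; Times: cell pre-growth 4 h, compound exposure 48 h, 30 °C; Detection: absorbance (optical density) measured at 615 nm.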

[3] = viability gain of MRP-1-high H69AR cells under doxorubicin, pilot screen, MRP-1 activator project, CellTiter-Glo, duplicate (AID 807;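 active = viability increase at or above a cutoff of the median across tested compounds plus 3 SD, cut at about 8.5% in these data, passing the limit was not always enough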;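 note: compound pretreatment 18-22 h then 72 h combined with doxorubicin; 0% = doxorubicin alone and 100% = vehicle without doxorubicin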); details: H69AR viability with doxorubicin, CellTiter-Glo luminescence; at 10 µM; hits give high values
[4] = growth suppression of beta-catenin knockout HCT116, pilot screen, human colon tumor cells (AID 823); details: CellTiter-Glo, 60 h, at 10 µM, hits give low values;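 note: 0% = wells killed by 20 µM Hyamine and 100% = untreated DMSO cell wells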
[5] = growth suppression of PTEN-deleted HCT116, pilot screen, cell-based, HCT116 clonal line, CellTiter-Glo (AID 824;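 active = viability at or below 27.92% in each of two runs, the all-compound median minus 4 SD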;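 note: 0% = 20 µM Hyamine control and 100% = vehicle cell control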); details: 60 h, at 10 µM, hits give low values
[6] = inhibitors of the yeast RAM network, pilot screen, dse1pr::URA3 reporter, 5-FOA selection (AID 869;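 active = inhibition over a set limit, the all-compound mean plus 3 SD, in both replicate runs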;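 note: 0% = DMSO wells with no growth and 100% = 10 µM 1-NA-PP1 with full growth; RAM network block rescues cells from 5-FOA so hits raise OD615 growth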); details: S. cerevisiae dse1pr::URA3 5-FOA growth, OD615, 2 d; at 10 µM; hits give high values; strain carries analog-sensitive mutant Cbk1 kinase
[7] = RAM signaling pathway blockade in yeast – S. cerevisiae, Pdr1DBD-CYC8 efflux-inhibited sensitized strain, primary screen (AID 1298;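 active = RAM network inhibition above 8.4% in each of two replicates, 3 SD over the compound average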;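 note: 0% = DMSO untreated cells without growth and 100% = 10 µM 1-NA-PP1 full growth; higher means more yeast growth rescued from 5-FOA killing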); details: S. cerevisiae cbk1-as DSE1-URA3 strain, 5-FOA growth OD615, 2 d; at 50 µM; hits give high values

CC1(C)CC(=O)C(C=NCCN2CCN(C(=O)CC3CCCC3)CC2)=C(O)C1
inactive: growth inhibition [1] -24.8% | growth inhibition [2] -8.86% | viability increase [3] -1.93% | viability [4] 96.9% | viability [5] 95.2% | inhibition [6] 1.25% | RAM network inhibition [7] 7.49%

COc1ccccc1N(CC(=O)Nc1c(C)cccc1C)S(C)(=O)=O
inactive: growth inhibition [1] -11.2% | growth inhibition [2] -8.78% | viability increase [3] -1.48% | viability [4] 101% | viability [5] 98.2% | inhibition [6] 0.715% | RAM network inhibition [7] 3.12%

COC(=O)CC1SC(=O)NC1=Nc1ccccc1 (configuration not stated)
inactive: growth inhibition [1] -7.63% | growth inhibition [2] -0.1% | viability increase [3] 0.96% | viability [4] 106% | viability [5] 89.1% | inhibition [6] 1.42% | RAM network inhibition [7] 4.94%

Cc1c(NC(=O)c2ccco2)cccc1-c1nc2cccnc2s1
inactive: growth inhibition [1] 1.62% | growth inhibition [2] -4.21% | viability increase [3] -4.21% | viability [4] 97.4% | viability [5] 95.5% | inhibition [6] 2.2% | RAM network inhibition [7] 5.74%

CCCc1cc(C(=O)N2CCN(C(c3ccccc3)c3ccccc3)CC2)no1
inactive: growth inhibition [1] -10.9% | growth inhibition [2] -6.91% | viability increase [3] 4.46% | viability [4] 98.7% | viability [5] 90.9% | inhibition [6] 0.485% | RAM network inhibition [7] 5.99%

CCCCNC(=O)Nc1cc(C(=O)OC)ccc1C
inactive: growth inhibition [1] -6.38% | growth inhibition [2] -14.2% | viability increase [3] 0.11% | viability [4] 85.2% | viability [5] 91.4% | inhibition [6] 1.55% | RAM network inhibition [7] 7.5%

CC(C)(C)c1ccc(-c2nnc3sc(-c4ccccn4)nn23)cc1
inactive: growth inhibition [1] -19.2% | growth inhibition [2] -24.6% | viability increase [3] 0.61% | viability [4] 100% | viability [5] 89.2% | inhibition [6] 2.01% | RAM network inhibition [7] 1.31%

Oc1ccc(-c2nc3cnccn3c2Nc2ccc3c(c2)OCCO3)cc1
inactive: growth inhibition [1] 2% | growth inhibition [2] 6.18% | viability increase [3] -6.18% | viability [4] 83.7% | viability [5] 83.8% | inhibition [6] 1.58% | RAM network inhibition [7] 7.64%

Cc1ccc2oc(=O)c3cnn(CC(=O)N(CCCN4CCOCC4)Cc4ccco4)c3c2c1
inactive: growth inhibition [1] -16.5% | growth inhibition [2] -28.7% | viability increase [3] -3.59% | viability [4] 93.2% | viability [5] 87.9% | inhibition [6] 1.55% | RAM network inhibition [7] 3.73%

Cc1csc2nc(CNS(=O)(=O)c3ccc4c(c3)CCCC4)cn12
inactive: growth inhibition [1] -17.5% | growth inhibition [2] 0.8% | viability increase [3] -0.44% | viability [4] 101% | viability [5] 93.2% | inhibition [6] 1.17% | RAM network inhibition [7] 0.48%

Clc1ccc(-c2nnn(Cc3nc4ccccc4s3)n2)cc1
inactive: growth inhibition [1] -2.44% | growth inhibition [2] -17.7% | viability increase [3] -2.27% | viability [4] 92.6% | viability [5] 96.6% | inhibition [6] 0.615% | RAM network inhibition [7] 2.46%

O=C(Nc1ccccc1C(=O)NC(Cc1c[nH]c2ccccc12)C(=O)O)c1ccco1 (configuration not stated)
inactive: growth inhibition [1] -11% | growth inhibition [2] -11.3% | viability increase [3] -2.96% | viability [4] 102% | viability [5] 97.1% | inhibition [6] 0.95% | RAM network inhibition [7] 2.94%

O=C1c2ccccc2C(=O)N1CCCc1nc2ccccc2c(=O)n1-c1cccnc1
inactive: growth inhibition [1] -1.63% | growth inhibition [2] 7.23% | viability increase [3] -3.29% | viability [4] 93.1% | viability [5] 90.8% | inhibition [6] 2.07% | RAM network inhibition [7] 2.78%

O=C1CCCCCN1CP(=O)(O)CCc1ccccc1
inactive: growth inhibition [1] -5.01% | growth inhibition [2] -0.455% | viability increase [3] -0.2% | viability [4] 100% | viability [5] 104% | inhibition [6] 1.19% | RAM network inhibition [7] 0.42%

Cc1ccccc1CN1CCNC(=O)C1CC(=O)O (configuration not stated)
inactive: growth inhibition [1] -13.2% | growth inhibition [2] -14.1% | viability increase [3] -3.29% | viability [4] 105% | viability [5] 96.2% | inhibition [6] 2.04% | RAM network inhibition [7] -0.64%

COc1ccc(Cl)cc1C(=O)NCC(c1ccco1)N1CCCC1 (configuration not stated)
inactive: growth inhibition [1] -8.88% | growth inhibition [2] -4.32% | viability increase [3] -3.47% | viability [4] 81% | viability [5] 80.7% | inhibition [6] 2.23% | RAM network inhibition [7] 10.1%

Cc1ccc(-n2c(SCC(N)=O)nc3c([nH]c4ccccc43)c2=O)cc1
inactive: growth inhibition [1] -15.5% | growth inhibition [2] -5.78% | viability increase [3] -2.14% | viability [4] 91.3% | viability [5] 87.5% | inhibition [6] 0.24% | RAM network inhibition [7] -0.05%

O=C(NCCN1C(=O)C2C3C=CC(C3)C2C1=O)Nc1ccccc1O (configuration not stated)
inactive: growth inhibition [1] -6.45% | growth inhibition [2] -1.21% | viability increase [3] -1.45% | viability [4] 106% | viability [5] 106% | inhibition [6] 1.5% | RAM network inhibition [7] 4.02%

COc1ccc2oc(C(=O)C3CC3)c(NC(=O)CCCN3C(=O)c4ccccc4C3=O)c2c1
inactive: growth inhibition [1] 2.6% | growth inhibition [2] 6.11% | viability increase [3] -3.63% | viability [4] 102% | viability [5] 93.6% | inhibition [6] 0.995% | RAM network inhibition [7] 3.53%

CCN(CCNC(=O)Cn1cc2c(n1)CCCC2)c1ccccc1
inactive: growth inhibition [1] -4.85% | growth inhibition [2] -6.55% | viability increase [3] 0.42% | viability [4] 109% | viability [5] 93.5% | inhibition [6] 2.4% | RAM network inhibition [7] 0.1%

CCCn1c2ccccc2c2cc(C(=O)O)ccc21
inactive: growth inhibition [1] -20.7% | growth inhibition [2] -6% | viability increase [3] -3.03% | viability [4] 106% | viability [5] 93.5% | inhibition [6] 1.95% | RAM network inhibition [7] 2.82%

COc1ccccc1S(=O)Cc1ccc(C(=O)NC2CCCC2)o1 (configuration not stated)
inactive: growth inhibition [1] 4.5% | growth inhibition [2] 4.6% | viability increase [3] -2.33% | viability [4] 107% | viability [5] 101% | inhibition [6] 0.395% | RAM network inhibition [7] 3.24%

Cn1c(Cn2c(=O)sc3ccccc32)nnc1SCC(=O)NCc1ccc2c(c1)OCO2
inactive: growth inhibition [1] -5.55% | growth inhibition [2] -2.44% | viability increase [3] 0.11% | viability [4] 103% | viability [5] 101% | inhibition [6] 1.07% | RAM network inhibition [7] 4.41%

Cc1cccc(NC(=O)CSc2nnc(-c3ccccc3)n2N)c1C
inactive: growth inhibition [1] -9.02% | growth inhibition [2] -15.1% | viability increase [3] -2.08% | viability [4] 94.4% | viability [5] 90.2% | inhibition [6] 1.85% | RAM network inhibition [7] 0.16%

O=C(NCCC1=CCCCC1)C1CCCN(S(=O)(=O)c2cccc3cccnc23)C1 (configuration not stated)
inactive: growth inhibition [1] -14.8% | growth inhibition [2] -12.7% | viability increase [3] -1.42% | viability [4] 89% | viability [5] 80.6% | inhibition [6] 2.14% | RAM network inhibition [7] 5.84%

CCOC(=O)c1ccc(NC(=O)CSc2nc3c(c(=O)n2-c2ccccc2OC)SCC3)cc1
inactive: growth inhibition [1] -1.49% | growth inhibition [2] -14.6% | viability increase [3] -2.33% | viability [4] 85.7% | viability [5] 81.4% | inhibition [6] 1.34% | RAM network inhibition [7] 3.9%

Cc1nc(SCC(=O)Nc2cccc(Cl)c2)n[nH]1
inactive: growth inhibition [1] -4.9% | growth inhibition [2] -4.81% | viability increase [3] -1.48% | viability [4] 97% | viability [5] 97.7% | inhibition [6] 0.56% | RAM network inhibition [7] -0.63%

Cc1ccc(C)c(Nc2ncnc3nc[nH]c23)c1
inactive: growth inhibition [1] -3.29% | growth inhibition [2] 0.02% | viability increase [3] -1.34% | viability [4] 103% | viability [5] 103% | inhibition [6] 1.55% | RAM network inhibition [7] 2.66%

Cc1cc(C)n2nc(S(=O)(=O)NCCc3ccccc3)nc2n1
inactive: growth inhibition [1] -6.26% | growth inhibition [2] -8.79% | viability increase [3] -0.6% | viability [4] 111% | viability [5] 100% | inhibition [6] 2.72% | RAM network inhibition [7] 1.3%

CC1=C(C(N)=O)C(c2ccccn2)n2nc(SCc3ccccc3Cl)nc2N1 (configuration not stated)
inactive: growth inhibition [1] -4.42% | growth inhibition [2] -12.1% | viability increase [3] -1.33% | viability [4] 90.5% | viability [5] 83.3% | inhibition [6] 1.04% | RAM network inhibition [7] 0.26%

O=C(NC1CCCCC1)C1CCN(S(=O)(=O)c2cccc3cccnc23)CC1
inactive: growth inhibition [1] 4.71% | growth inhibition [2] -0.575% | viability increase [3] -0.83% | viability [4] 101% | viability [5] 102% | inhibition [6] 0.46% | RAM network inhibition [7] 1.34%

CCCC(NS(=O)(=O)c1ccc(Br)cc1)C(=O)O (configuration not stated)
inactive: growth inhibition [1] -3.98% | growth inhibition [2] -0.42% | viability increase [3] -0.09% | viability [4] 104% | viability [5] 99.3% | inhibition [6] 0.57% | RAM network inhibition [7] 4.41%

O=C(NC1CCCCCC1)C1CCN(S(=O)(=O)c2cccc3cccnc23)CC1
inactive: growth inhibition [1] 8.96% | growth inhibition [2] 6.42% | viability increase [3] 2.08% | viability [4] 99.5% | viability [5] 105% | inhibition [6] -0.605% | RAM network inhibition [7] 1.35%

Cc1ccc(-c2noc(CSc3nnnn3C3CCCCC3)n2)cc1
inactive: growth inhibition [1] -16.1% | growth inhibition [2] -13.6% | viability increase [3] -1.39% | viability [4] 89.8% | viability [5] 84% | inhibition [6] 0.525% | RAM network inhibition [7] 5.16%

O=C(OCCN1C(=O)c2ccccc2C1=O)c1cc2ccccc2o1
inactive: growth inhibition [1] -11.6% | growth inhibition [2] -4.04% | viability increase [3] 0.07% | viability [4] 97.3% | viability [5] 99.1% | inhibition [6] 2.92% | RAM network inhibition [7] 3.68%

CC1CCC(NC(=O)c2cc3c(=O)n(C)c4ccccc4c3n2C)CC1 (configuration not stated)
inactive: growth inhibition [1] -12.8% | growth inhibition [2] -9.28% | viability increase [3] -4.41% | viability [4] 76.8% | viability [5] 66% | inhibition [6] 2.25% | RAM network inhibition [7] 4.58%
